From the RNAGym collection of RNA variant scans (doi:10.1126/science.aae0568)
This sample holds only a part of the variants without activity.

B1: tRNA (parent)
chain: GUUCCGUUGGCGUAAUGGUAACGCGUCUCCCUCCUAAGGAGAAGACUGCGGGUUCGAGUCCCGUACGGAACG

Variants of: B1
Experiment: yeast fitness relative to wild type (ratio to wild type); higher = fitter; tRNA-Arg(CCU), competitive growth, 37 C, YPD
Summary of the method: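 Variants of the tRNA-Arg(CCU) gene, chemically synthesised with a 3% per-site mutation rate at 69 sites, were placed at the native genomic locus in Saccharomyces cerevisiae. The pooled strains were competed in YPD at 37°C for 24 hours in six parallel replicates. Gene amplicons from the start population and from each end population were read by 100-nucleotide paired-end sequencing. Darwinian fitness relative to wild type came from changes in genotype frequencies; genotypes needed ≥ 100 starting reads, and estimates < 0.5 were set to 0.5.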
Variant U19C A21C G51A G58A has a yeast fitness of at most 0.5.
With U19C A42U G68C the yeast fitness was at most 0.5.
For U19C A42C, the yeast fitness was 1.06.
Work on U19C A42G yielded a yeast fitness of 0.774.
Work on U19C C27A C31G U32C G39C yielded a yeast fitness of at most 0.5.
In the case of U19C C24U A40C, the yeast fitness is reported as 0.663.
Variant U19C A57C C61A has a yeast fitness of at most 0.5.
With U19C A20C C31G C49G the yeast fitness was at most 0.5.
Work on U19C A36C G39A C62G yielded a yeast fitness of at most 0.5.
With U19C C24U A69C the yeast fitness was 0.789.
With U19C A70G the yeast fitness was 0.982.
U19C C24G U35C A37U U47A gave a yeast fitness of at most 0.5.
Variant U19C C22G G63C G68U has a yeast fitness of at most 0.5.
For U19C C29G A57G U59A G68U A70G, the yeast fitness was 0.55.
For U19C A20G, the yeast fitness was 0.964.
Variant U19C C24U U53A C62A C66U has a yeast fitness of at most 0.5.
U19C C30A gave a yeast fitness of 1.03.
In the case of U19C A20C A21U C55U A65U, the yeast fitness is reported as at most 0.5.
Variant U19C C31A C66U has a yeast fitness of 0.555.
For U19C A20C C31G, the yeast fitness was 0.542.
With U19C A20C C31A the yeast fitness was at most 0.5.
With U19C A40U C55U A65G the yeast fitness was at most 0.5.
U19C C27U C46A C62G A69U gave a yeast fitness of at most 0.5.
U19C C27A G50C showed a yeast fitness of 0.577.
U19C A43U C49U C62U showed a yeast fitness of 0.573.
For U19C A20U A69U, the yeast fitness was 1.05.
In the case of U19C C22U G67A, the yeast fitness is reported as 0.772.
Work on U19C C29G U47A yielded a yeast fitness of at most 0.5.
U19C C29U C61U G68C gave a yeast fitness of at most 0.5.
For U19C C24A G58A C66U, the yeast fitness was at most 0.5.
In the case of U19C A45C C55U, the yeast fitness is reported as 0.518.
In the case of U19C C29G C31A, the yeast fitness is reported as at most 0.5.
For U19C C24A, the yeast fitness was 0.601.
Work on U19C C24G yielded a yeast fitness of 0.621.
With U19C C24G A37U G56A A65C the yeast fitness was at most 0.5.
With U19C C24G C34A the yeast fitness was at most 0.5.
Work on U19C A20U G56C A57U yielded a yeast fitness of 0.562.
Work on U19C C22G G25C C33U G39C C62G yielded a yeast fitness of at most 0.5.
U19C C30G A40C G51A C61A showed a yeast fitness of 0.696.
U19C C31G C49U showed a yeast fitness of 0.736.
Work on U19C A20U A43U yielded a yeast fitness of 0.66.
In the case of U19C C22G A70U, the yeast fitness is reported as 0.743.
With U19C C55G the yeast fitness was 0.676.
In the case of U19C C27G, the yeast fitness is reported as 0.579.
U19C C27U showed a yeast fitness of 1.08.
With U19A U64G the yeast fitness was 0.687.
U19A U64C showed a yeast fitness of 0.901.
U19C C31G C62U showed a yeast fitness of 0.702.
In the case of U19C C24U C55U A57C, the yeast fitness is reported as at most 0.5.
With U19C A37G C49A the yeast fitness was at most 0.5.
U19C C24G A36G A37U U47A gave a yeast fitness of at most 0.5.
For U19C A21U C31U A42G A43U, the yeast fitness was 0.929.
Variant U19C C22G C24A G39C A45C U47C has a yeast fitness of 0.721.
With U19C A45C G68C the yeast fitness was at most 0.5.
Work on U19C A20G G67A yielded a yeast fitness of 0.76.
Variant U19C C46G A69U has a yeast fitness of 0.803.
In the case of U19C A40C G50A, the yeast fitness is reported as 0.664.
Work on U19C A65U G68A yielded a yeast fitness of 0.534.
With U19C A20U C22U C27G G48C G51A the yeast fitness was at most 0.5.
For U19C C22U C61A A70G, the yeast fitness was at most 0.5.
U19C C24U C49A U54C C60G gave a yeast fitness of at most 0.5.
For U19C C22U C55A C66U, the yeast fitness was at most 0.5.
Work on U19C C27A C30G U54A G56A yielded a yeast fitness of 0.671.
With U19C A20U G67U A69U the yeast fitness was 0.53.
Work on U19C C49U yielded a yeast fitness of 0.999.
U19C C49A gave a yeast fitness of 0.606.
U19C C24G C33A showed a yeast fitness of at most 0.5.
For U19C C22U C55U C61G, the yeast fitness was at most 0.5.
U19C A37G G44C G58A A65G showed a yeast fitness of 0.63.
For U19C C27U C33G C34G G44A G50A G52A, the yeast fitness was at most 0.5.
With U19C A57U the yeast fitness was 0.658.
For U19C C24G A37U U47A, the yeast fitness was 0.524.
U19C A20U A70U showed a yeast fitness of 0.794.
For U19C A37G G56C, the yeast fitness was at most 0.5.
With U19C C31A A37G G50U C62G the yeast fitness was at most 0.5.
U19C C24G U35A gave a yeast fitness of 0.804.
For U19C C22U G44C, the yeast fitness was 0.551.
U19C A43U C49U gave a yeast fitness of 0.698.
U19C A20C C33U U35A C49A gave a yeast fitness of 0.539.
For U19C C24U G51A, the yeast fitness was 0.66.
Work on U19C C22U G50A U64C yielded a yeast fitness of at most 0.5.
In the case of U19C A65C, the yeast fitness is reported as 0.888.
With U19C C30U G56A A69C the yeast fitness was at most 0.5.
With U19C C24G A37U U47A A57G the yeast fitness was at most 0.5.
Work on U19C A69U yielded a yeast fitness of 0.925.
Work on U19C C29U A57C G68C yielded a yeast fitness of at most 0.5.
Work on U19C C29A U32G G58A A69G yielded a yeast fitness of at most 0.5.
With U19C C49A C62A the yeast fitness was at most 0.5.
U19C C31G C66G gave a yeast fitness of at most 0.5.
U19C A40G gave a yeast fitness of 0.898.
Variant U19C A40C has a yeast fitness of 1.1.
Work on U19C A40U yielded a yeast fitness of 0.98.
Work on U19C yielded a yeast fitness of 0.972.
U19C A40C A65U showed a yeast fitness of 0.605.
For U19C A65G G68U, the yeast fitness was 0.583.
Variant U19C C31U G58A has a yeast fitness of 0.715.
Variant U19C A45U C46U A57U has a yeast fitness of at most 0.5.
In the case of U19C C31A A36C G44A A57U, the yeast fitness is reported as at most 0.5.
Variant U19C C30G C33G U53A has a yeast fitness of at most 0.5.
U19C A57G A70U showed a yeast fitness of 0.601.
With U19C C29U A42C A57G the yeast fitness was 0.541.
Work on U19C C46G yielded a yeast fitness of 0.943.
For U19C C46A, the yeast fitness was 0.978.
U19C C46U showed a yeast fitness of 1.06.
U19C C30G G51C showed a yeast fitness of at most 0.5.
In the case of U19C C22G C24A, the yeast fitness is reported as 0.72.
With U19C C34G G68A the yeast fitness was at most 0.5.
In the case of U19C A21G U26G G39C C46A A70C, the yeast fitness is reported as at most 0.5.
With U19C C24U C61U the yeast fitness was 0.787.
In the case of U19C A37U, the yeast fitness is reported as 1.08.
Variant U19C A37C has a yeast fitness of 0.658.
Variant U19C A37G has a yeast fitness of 0.784.
In the case of U19C A20U C22U C27G, the yeast fitness is reported as 0.532.
For U19C C24U C66U, the yeast fitness was 0.712.
Work on U19C C27G C31G G39C A57C yielded a yeast fitness of at most 0.5.
U19C A45G gave a yeast fitness of 1.
U19C A45C gave a yeast fitness of 0.861.
U19C C22G C24A G39C A45U showed a yeast fitness of 0.572.
With U19C C22G C24A G39C A45C the yeast fitness was 0.916.
U19C A20C A21U G56A A69C showed a yeast fitness of at most 0.5.
With U19C C34U C49A G56C C62A A65C the yeast fitness was at most 0.5.
In the case of U19C A21U C49U, the yeast fitness is reported as 0.966.
For U19C A43G A69U, the yeast fitness was 1.05.
U19C A20U A57G gave a yeast fitness of 0.695.
U19C C31U C33G G41A C55U C61A showed a yeast fitness of at most 0.5.
U19C A21C G39C C61U gave a yeast fitness of at most 0.5.
U19C C29G C33G G41C C66U showed a yeast fitness of at most 0.5.
In the case of U19C C27U C29G C34A A42C A69C, the yeast fitness is reported as at most 0.5.
U19C A36C G58C showed a yeast fitness of at most 0.5.
Work on U19C C31U G56A G67A yielded a yeast fitness of 0.601.
Variant U19C C27G A65U G68U has a yeast fitness of at most 0.5.
With U19C C27U C29G C34A A42C A65G the yeast fitness was 0.541.
Variant U19C C31A A69U has a yeast fitness of 0.534.
U19C C33U G41C showed a yeast fitness of 0.583.
U19C A20U G56A showed a yeast fitness of 0.724.
In the case of U19C A21C C33U C61A A70C, the yeast fitness is reported as at most 0.5.
With U19C C22U the yeast fitness was 0.895.
With U19C C33G A36U G44A the yeast fitness was at most 0.5.
In the case of U19C C31U, the yeast fitness is reported as 0.986.
Variant U19C C31G has a yeast fitness of 0.841.
Work on U19C A37C G63A yielded a yeast fitness of at most 0.5.
For U19C C27G C29A C33A A43C, the yeast fitness was at most 0.5.
U19C C24G A37U C46U U47A showed a yeast fitness of at most 0.5.
For U19C A37G A65U, the yeast fitness was 0.58.
Variant U19C C34U G52A U59A has a yeast fitness of 0.669.
For U19C A36U, the yeast fitness was 0.566.
U19C C29U C34A gave a yeast fitness of at most 0.5.
U19C C22A U32A A37U A45C showed a yeast fitness of 0.505.
For U19C C22A U32A A37U A45U, the yeast fitness was at most 0.5.
With U19C C24G G39C the yeast fitness was at most 0.5.
Work on U19C C34U A43U A70C yielded a yeast fitness of 0.572.
U19C C31U G56A gave a yeast fitness of 0.954.
With U19C A36G A43G C60U C62U A70C the yeast fitness was at most 0.5.
With U19C A57G G58C the yeast fitness was 0.609.
Variant U19C C24U U32C A37C A45G A57C has a yeast fitness of 0.638.
Work on U19C A21G yielded a yeast fitness of 0.906.
U19C A20U C22U C27G G39U showed a yeast fitness of at most 0.5.
For U19C C33A, the yeast fitness was 0.636.
In the case of U19C A43U A69U, the yeast fitness is reported as 1.09.
U19C A21U A43C C49U showed a yeast fitness of 0.547.
For U19C A43U, the yeast fitness was 1.03.
With U19C A43G the yeast fitness was 1.07.
With U19C A43C the yeast fitness was 0.907.
In the case of U19C A36C G41C C66A, the yeast fitness is reported as at most 0.5.
Variant U19C A40C U53A has a yeast fitness of 0.532.
Work on U19C C24G G50C yielded a yeast fitness of 0.768.
In the case of U19C C29A A43C, the yeast fitness is reported as at most 0.5.
